# Assay outcomes deposited in PubChem BioAssay by several laboratories.
# Autophagy mod: autophagy modulators in MEF cells, primary screen, imaging, high-content, MEF GFP-LC3. MEF GFP-LC3 puncta imaging; test concentration mostly 10 µM. calls only at 10 µM (by protocol). 0.98% of 190,000 active;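 active means percentage of spot-positive cells more than 3 SD above its plate mean, without a fluorescence outlier flag or 80% toxicity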;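 further: spot-positive cell cutoff set from DMSO-treated cells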
# Dynein cargo inh: inhibitors of GR-EGFP nuclear translocation, primary screen, dynein cargo transport inhibitor project, imaging, high-content, 3617.4 mouse cells; test concentration mostly 20 µM; stimulated with dexamethasone, 1 µM; hits give low values; z-score, hits read low; 0.47% of 220,000 active;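 active means plate z-score of nuclear minus cytoplasmic receptor signal below a set negative limit, without overly bright fluorescence or cell loss, cut at about -3.5 in these data, passing the limit was not always enough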;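 further: z-score of nuclear minus cytoplasmic ring GR-EGFP intensity difference per well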
#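 Buffer or medium – tet-free medium with charcoal-stripped serum · Signal – automated 10x imaging of fixed Hoechst-stained cells · Also added – dexamethasone agonist, 1.0 µM final, for 30 min · Incubation – induction 48 h, compound 1 h, agonist 30 min · Read-out – GR-EGFP nuclear translocation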
# L major viab: Leishmania major promastigote growth inhibition, primary screen; Leishmania major promastigotes, resazurin fluorescence viability; inhibition, % at 10 µM; 9% of 200,000 active; AID 1063, 2008; in the data active means inhibition above about 50%;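 further: promastigotes grown with compound for 44 hours at 28 °C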
# CHOP inh: inhibitors of CHOP promoter induction, primary screen, cell-based, unfolded protein response, luciferase reporter. CHO-K1 CHOP-promoter luciferase, tunicamycin-induced, 15-18 h. inhibition, % at 10 µM. 3.8% of 220,000 active. AID 2732, 2010;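 active means compounds that reduced the stress-induced luciferase reporter signal by more than about 70% of percent inhibition, limit read from the data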;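 further: 0% = tunicamycin plus vehicle and 100% = wells without tunicamycin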
# b-catenin transl: modulators of beta-catenin nuclear translocation, primary screen, imaging, HeLa cells, immunofluorescence, high-content; nuclear translocation activity, % at 5 µM; 0.3% of 190,000 active;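 active means nuclear translocation activity above 50% at 5 µM, with a well cell count of 50 or more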;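 further: per-cell ratio of nuclear to cytoplasmic median beta-catenin stain intensity; plate controls were DMSO negative control for no effect and GSK-3 inhibitor IX positive control for full effect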
#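 Test system: HeLa cells, endogenous beta-catenin; Compound: single 5 µM dose plus 0.02–20 µM confirmation series; Times: compound exposure 24 h at 37°C; Signal: fluorescence imaging of beta-catenin antibody stain plus DAPI; Read-out: % activation, nuclear-to-cytoplasmic median beta-catenin signal ratio per cell.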
# MT stabilizer: microtubule stabilizers in HeLa cells, primary screen, imaging, high-content imaging; 0.83% of 200,000 active; HeLa tubulin immunostaining HCS, 24 h; share of cells brighter than vehicle mean+2SD; % tubulin-high responders, % at 10 µM;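 active means plate Z-score above 3 for both tubulin-high and condensed-nucleus cell shares, with cell loss under 80%, at 10 µM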;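 further: anti alpha tubulin signal scored within the nucleus-defined area of each cell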
# * marks the source's active call; other numbers are inactive results; i = inactive; / = no result shown; + = active, no number. Compounds with a hit are over-represented: about 12% of the library has one in this group of screens.
SMILES,Autophagy mod,Dynein cargo inh,L major viab,CHOP inh,b-catenin transl,MT stabilizer
CCOC(=O)Cc1csc(NC(NC(=O)OCC)(C(=O)OCC)C(F)(F)F)n1 (centres undefined),i,0.529,-2.5,27.3,/,3.2
CCCCCCCN1C2=NCCCN2c2ccccc21,i,-0.168,70.5*,14.9,0.1,1.2
COc1ccc(CNC(=O)C(c2ccc(C)cc2)N(Cc2cccs2)C(=O)c2ccc3c(c2)OCCO3)cc1 (centres undefined),i,-1.14,98.9*,27.2,-2.4,3.1
CCCCCCC(=O)Nc1nc(C)c(-c2csc(Nc3ccc(Cl)cc3)n2)s1,i,1.24,52.2*,18.4,6.4,2.8
CCN(CC)CCOCCOc1cc(C)c(Cl)c(C)c1,i,-0.328,98.7*,14.0,/,0.9
Nc1cc(C(F)(F)F)ccc1Nc1ccccc1,i,2.27,1.8,54.1,-0.3,1.7
Cc1ccc(S(=O)(=O)N(C)CCCC(=O)Nc2ccc(C)cc2C)cc1,i,-0.0415,34.7,-2.8,-3.3,2.9
COc1ccc(/C=C/C(=O)c2ccc(NC3=NCCCS3)cc2)cc1OC,i,-2.62,100.3*,-117.2,0.3,17.8
CC(C)CC(=O)Nc1cc2nn(-c3ccccc3)nc2cc1Cl,i,1.32,-7.2,85.4*,-0.5,1.4
COc1ccc(OCC(O)Cn2ccnc2C)cc1 (centres undefined),i,0.0864,67.0*,16.5,-3.0,3.2
CCOc1ccc(N2CCn3c2nc2c3c(=O)n(CCc3ccccc3)c(=O)n2C)cc1,/,/,/,/,-7.3,/
CSc1ccccc1NC(=O)CSc1nncs1,i,0.219,0.5,5.4,-4.2,7.0
Brc1ccc2ncnc(Nc3ccc(N4CCOCC4)cc3)c2c1,i,-0.71,18.6,46.0,-0.2,2.6
CCOC(=O)c1cc2c(N)c(C(=O)c3cc(C#N)c(SC)nc3C)sc2nc1C,+,-0.541,6.0,42.3,-0.7,20.7
COc1ccc(C(=O)NN/C(=N/S(=O)(=O)c2ccc(C)cc2)c2ccccc2)cc1,/,1.02,/,-13.4,-1.3,/
C=C(C)C1CC=C(CN2CCC(O)CC2)CC1 (centres undefined),i,-1.28,92.8*,-7.3,/,1.6
C/C(=C\c1ccccc1)CN(C)CCN(C)C,i,0.578,96.6*,1.7,-3.6,3.0
Cc1cc(C(=O)CN2C(=O)NC3(CCCCC3)C2=O)c(C)n1-c1ccc2c(c1)OCO2,i,0.472,-2.1,19.0,-1.7,11.0
O=C1CCCC2=C1C(c1ccccc1)C1=C(CCCC1=O)O2,/,/,/,/,1.1,/
O=C(NC1CCCC1)C(c1ccco1)N(Cc1ccccc1)C(=O)c1csnn1 (centres undefined),i,1.02,-6.2,-15.0,/,3.4
CCOC(=O)N=Nc1c(O)n(Cc2ccccc2)c2ccccc12,i,-0.229,0.3,79.7*,-0.3,4.7
S=c1[nH]nc(-c2cc(-c3ccsc3)n[nH]2)n1-c1cccc2ccccc12,i,-0.537,74.6*,8.2,-2.7,3.0
Cc1cc(NC(=O)c2ccc(S(=O)(=O)N3CCOCC3)cc2)no1,i,-0.63,54.3*,11.9,-0.6,3.5
COc1ccc(Nc2nnc(SCC(=O)/C=C3/N(C)c4ccccc4C3(C)C)s2)cc1,i,0.0637,96.1*,52.4,/,1.3
COC(=O)c1c(C)nn(-c2ccc(F)c(Cl)c2)c1-c1cc(C)on1,/,0.742,/,-9.2,-4.0,/
SMILES,Autophagy mod,Dynein cargo inh,L major viab,CHOP inh,b-catenin transl,MT stabilizer
O=C(O)CCc1nn2c3ccccc3n(Cc3ccccc3F)c2nc1=O,i,-0.308,-6.3,-5.6,-6.1,3.7
CCCN(CCC)CCNC(=O)C1CC(=O)N(c2ccc(OC)cc2)C1c1ccc(OC)cc1 (centres undefined),i,-0.121,1.4,52.9,-2.0,3.2
COc1cc(/C=C(\C#N)c2nc3ccc(C)cc3[nH]2)cc([N+](=O)[O-])c1O,i,0.598,4.7,-18.1,0.7,2.9
CCc1ccc(C(=O)NCC2COc3ccccc3O2)o1 (centres undefined),i,-0.66,1.0,-0.3,-1.0,2.0
Cc1cc(OCCOCCN(C)CCO)cc(C)c1Cl,i,0.049,94.8*,12.4,2.6,3.3
Clc1ccccc1OCCCCN1CCCC1,i,-0.396,96.4*,-12.2,-0.5,1.4
COc1ccc(CC(=O)OCCN(C)C)cc1,i,-0.254,-1.4,17.2,/,1.9
Cc1noc(C)c1S(=O)(=O)N(CC(=O)N1CCCCCC1)c1ccc(C(C)C)cc1,i,1.59,63.2*,42.3,/,1.9
Oc1nc(Nc2ccc(F)cc2)sc1/C=C1\C=Nc2ccccc21,/,0.415,/,7.5,1.9,/
Cn1c(NCc2cccc(Br)c2)nc2ccccc21,i,-0.7,60.9*,1.0,-1.5,1.5
COc1ccc(C(CCNC(C)c2ccccc2)c2ccc(F)cc2)cc1 (centres undefined),i,-3.16,100.1*,15.0,2.6,5.3
CCN(CC)c1ccc(/C=C(/C#N)c2nc3ccc(C)cc3[nH]2)c(OC(C)C)c1,+,-1.75,99.6*,54.4,-0.4,1.9
Cc1ccc2nc3c(cc(C#N)c(=N)n3CCCN3CCOCC3)c(=O)n2c1,i,-0.931,6.5,/,/,3.0
CC(=O)c1sc2nc(-c3ccco3)ccc2c1N,/,1.23,/,7.0,-0.5,/
O=C(NCc1ccccc1Cl)C1CCN(c2cnccn2)CC1,i,0.162,7.7,4.7,-1.5,3.7
Cc1sc2ncn(CC(=O)NCc3ccccc3)c(=O)c2c1C,/,-0.561,/,5.7,0.0,/
O=C(Oc1c(CN2CCOCC2)cc(Cl)c2cccnc12)c1ccccc1,i,0.418,100.3*,3.9,-2.5,1.2
Cc1ccc(C2Nc3ccccc3C(=O)N2Cc2ccco2)cc1 (centres undefined),i,1.29,16.9,-31.4,4.7,17.7*
CCOC(=O)N1CCN(S(=O)(=O)c2ccc(C(=O)Nc3nc4ccc(F)cc4s3)cc2)CC1,i,-1.77,17.1,84.1*,3.7,7.2
CCOc1ccccc1C1C2=C(COC2=O)Nc2cc3c(cc21)OCO3 (centres undefined),i,-0.839,21.1,-19.4,1.5,7.2
O=C(Nc1ccc2cn[nH]c2c1)c1ccc(Cl)c(S(=O)(=O)N2CCOCC2)c1,i,-1.27,-1.4,18.6,2.4,5.1
